Reference: ChEMBL document CHEMBL4610016, “Synthesis, biological evaluation and anti-proliferative mechanism of fluorine-containing proguanil derivatives” (Bioorg Med Chem, 2020)
pIC50: −log10 of the molar value. Calls of active or inactive are those of the source. The calls are words filed in the database; no cut-off is given here.

Experiments:
[1] = system: A2780; assay: Inhibition of colony formation in human A2780 cells at 2 uM incubated for 6 to 8 days by crystal violet staining based assay; type: functional, cell-based
How it was run: (§1)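 Colony formation: 8.0×10³ cells per well were seeded, and treatment began after 24 h, in triplicate, for 6–8 days. Ranges were 0–8 μM for UMUC3, T24 and HCT116, 0–4 μM for A2780, and 0–2 μM for A549. Cells were fixed in 10% formaldehyde and stained with 0.1% crystal violet. Colonies were counted, and absorbance was read at 490 nm. Data are the mean of 3 independent experiments.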

[2] = system: HCT-116; assay: Inhibition of colony formation in human HCT116 cells at 2 uM incubated for 6 to 8 days by crystal violet staining based assay; type: functional, cell-based; how it was run: as §1
[3] = system: T-24; assay: Inhibition of colony formation in human T24 cells at 2 uM incubated for 6 to 8 days by crystal violet staining based assay; type: functional, cell-based; how it was run: as §1
[4] = system: HCT-116; assay: Antiproliferative activity against human HCT116 cells assessed as reduction in cell viability incubated for 72 hrs by MTT assay; type: functional, cell-based; settings: HCT-116, 72 h
[5] = system: A2780; assay: Antiproliferative activity against human A2780 cells assessed as reduction in cell viability incubated for 72 hrs by MTT assay; type: functional, cell-based; settings: A2780, 72 h
How it was run: (§2)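 Cells were seeded at 6.0×10³ per well and left 12 h, then treated in triplicate for 72 h. Ranges were 0–8 μM for UMUC3, T24, A2780 and HCT116, and 0–4 μM for A549. MTT (2 mg/mL) replaced the medium for 6 h at 37 °C, followed by DMSO solubilization and OD 490 nm. IC50 was taken as the mean of triplicate measurements. Cells were kept at 37 °C, 5% CO₂.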

[6] = system: UMUC3; assay: Inhibition of colony formation in human UM-UC-3 cells at 2 uM incubated for 6 to 8 days by crystal violet staining based assay; type: functional, cell-based; how it was run: as §1
[7] = system: T-24; assay: Inhibition of cell migration in human T24 cells at 3 uM incubated for 24 and 48 hrs by cellular scratch assay based microscopic analysis; type: functional
How it was run: (§3)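 Scratch wound assay. Cells were grown to confluence and scratched with a 10 μL tip, then washed twice with PBS. Compound was added in serum-free medium: 3 μM for UMUC3 and T24, 2 μM for A549. Gaps were photographed at 0, 24 and 48 h, and wound closure distance was measured. Three independent repeats were run.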

[8] = system: UMUC3; assay: Antiproliferative activity against human UM-UC-3 cells assessed as reduction in cell viability incubated for 72 hrs by MTT assay; type: functional, cell-based; settings: UMUC3, 72 h; how it was run: as §2
[9] = system: A549; assay: Antiproliferative activity against human A549 cells assessed as reduction in cell viability incubated for 72 hrs by MTT assay; type: functional, cell-based; settings: A549, 72 h; how it was run: as §2
[10] = system: HUVEC; assay: Cytotoxicity against human HUVEC cells assessed as reduction in cell viability incubated for 72 hrs by MTT assay; type: cell-based
How it was run: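 HUVEC were treated at 0–8 μM for 72 h, and viability was read from concentration-response curves. Values are the average of 3 independent experiments.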

[11] = system: A549; assay: Inhibition of cell migration in human A549 cells at 2 uM incubated for 24 and 48 hrs by cellular scratch assay based microscopic analysis; type: functional; how it was run: as §3
[12] = system: A549; assay: Inhibition of colony formation in human A549 cells at 2 uM incubated for 6 to 8 days by crystal violet staining based assay relative to control; type: functional; how it was run: as §1
[13] = system: UMUC3; assay: Inhibition of cell migration in human UM-UC-3 cells at 3 uM incubated for 24 and 48 hrs by cellular scratch assay based microscopic analysis; type: functional; how it was run: as §3
[14] = system: T-24; assay: Antiproliferative activity against human T24 cells assessed as reduction in cell viability incubated for 72 hrs by MTT assay; type: functional, cell-based; settings: T-24, 72 h
[15] = biological target: T1, AMP-activated protein kinase, AMPK (Homo sapiens) (UniProt P54646+O43741+P54619+Q9UGJ0+Q9Y478+Q13131+Q9UGI9); assay: Activation of AMPK in human T24 cells assessed as increase in AMPK phosphorylation at 2 uM measured upto 12 hrs by Western blot analysis; type: cell-based; settings: T-24
How it was run: (§4)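 Western blot of bladder cancer cells treated at 2 μM over a 0–12 h time course; separately, a 0–2 μM series was run for 12 h. Lysates were resolved by 8% or 10% SDS-PAGE, transferred to PVDF, and blocked in 5% milk/TBST for 1 h. Primary antibodies were applied overnight at 4 °C and secondaries for 1 h. Phospho- and total AMPK, mTOR, p70S6K and 4EBP1 were probed. Band density was normalized to β-actin, and the mean of 3 independent experiments is reported.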

[16] = biological target: T1, AMP-activated protein kinase, AMPK (Homo sapiens); assay: Activation of AMPK in human UM-UC-3 cells assessed as decrease in mTOR phosphorylation at 2 uM measured upto 12 hrs by Western blot analysis; type: cell-based; how it was run: as §4
[17] = biological target: T1, AMP-activated protein kinase, AMPK (Homo sapiens); assay: Activation of AMPK in human UM-UC-3 cells assessed as increase in AMPK phosphorylation at 2 uM measured upto 12 hrs by Western blot analysis; type: cell-based; how it was run: as §4
[18] = biological target: T1, AMP-activated protein kinase, AMPK (Homo sapiens); assay: Activation of AMPK in human T24 cells assessed as decrease in p70S6K phosphorylation at 2 uM measured upto 12 hrs by Western blot analysis; type: cell-based; settings: T-24; how it was run: as §4
[19] = biological target: T1, AMP-activated protein kinase, AMPK (Homo sapiens); assay: Activation of AMPK in human T24 cells assessed as decrease in mTOR phosphorylation at 2 uM measured upto 12 hrs by Western blot analysis; type: cell-based; settings: T-24; how it was run: as §4
[20] = biological target: T1, AMP-activated protein kinase, AMPK (Homo sapiens); assay: Activation of AMPK in human UM-UC-3 cells assessed as decrease in p70S6K phosphorylation at 2 uM measured upto 12 hrs by Western blot analysis; type: cell-based; how it was run: as §4
[21] = biological target: T1, AMP-activated protein kinase, AMPK (Homo sapiens); assay: Activation of AMPK in human T24 cells assessed as decrease in 4EBP1 phosphorylation at 2 uM measured upto 12 hrs by Western blot analysis; type: cell-based; settings: T-24; how it was run: as §4
[22] = biological target: T1, AMP-activated protein kinase, AMPK (Homo sapiens); assay: Activation of AMPK in human UM-UC-3 cells assessed as decrease in 4EBP1 phosphorylation at 2 uM measured upto 12 hrs by Western blot analysis; type: cell-based; how it was run: as §4

| SMILES | pIC50 [4] | pIC50 [5] | pIC50 [8] | pIC50 [9] | pIC50 [14] | also measured |
| --- | --- | --- | --- | --- | --- | --- |
| CCCCCCCNC(=N)NC(=N)Nc1ccc(F)c(F)c1 | 5.74 | 5.82 | 5.68 | 5.82 | 5.37 | inhibition [1]: Active; inhibition [2]: Active; inhibition [3]: Active; inhibition [6]: Active; inhibition [7]: Active; pIC50 [10]: 5.19; inhibition [11]: Active; inhibition at 2 µM [12]: 100%; inhibition [13]: Active |
| CC(C)NC(=N)NC(=N)Nc1ccc(F)cc1 | < 4.30 | 4.55 | < 4.30 | 5.12 | < 4.30 | – |
| CCN(CC)C(=N)NC(=N)Nc1ccc(F)c(F)c1 | 4.40 | 4.69 | 4.66 | 5.11 | 4.35 | – |
| CC(C)CNC(=N)NC(=N)Nc1ccc(F)cc1F | 4.68 | 4.70 | 4.76 | 5.44 | 4.39 | – |
| CCN(C)C(=N)NC(=N)Nc1ccc(C(F)(F)F)cc1 | 5.40 | 5.29 | 5.16 | 5.39 | 5.24 | – |
| CCN(CC)C(=N)NC(=N)Nc1ccc(C(F)(F)F)cc1 | 5.37 | 5.42 | 5.31 | 5.43 | 5.21 | – |
| CC(C)CNC(=N)NC(=N)Nc1ccc(C(F)(F)F)cc1 | 5.46 | 5.68 | 5.70 | 5.89 | 5.51 | Activity [15]: Active; Activity [16]: Active; inhibition [1]: Active; inhibition [2]: Active; Activity [17]: Active; inhibition [3]: Active; Activity [18]: Active; inhibition [6]: Active; Activity [19]: Active; Activity [20]: Active; inhibition [7]: Active; Activity [21]: Active; pIC50 [10]: 5.07; inhibition [11]: Active; inhibition at 2 µM [12]: 100%; inhibition [13]: Active; Activity [22]: Active |
| CC(C)CNC(=N)NC(=N)Nc1ccc(F)c(F)c1 | 4.53 | 5.17 | 5.15 | 5.62 | 4.37 | – |
| CC(C)NC(=N)NC(=N)Nc1ccc(C(F)(F)F)cc1 | 5.32 | 5.49 | 5.28 | 5.44 | 5.32 | – |
| CC(C)NC(=N)NC(=N)Nc1ccc(F)c(F)c1 | < 4.30 | 4.59 | 4.60 | 5.28 | 4.35 | – |
| N=C(NC(=N)NC1CCCC1)Nc1ccc(F)cc1F | 4.53 | 4.83 | 4.74 | 5.40 | 4.42 | – |
| N=C(NC(=N)NC1CCCC1)Nc1ccc(F)c(F)c1 | 4.77 | 5.03 | 5.14 | 5.46 | 4.60 | – |
| N=C(NC(=N)NC1CCCC1)Nc1ccc(C(F)(F)F)cc1 | 5.42 | 5.60 | 5.48 | 5.74 | 5.43 | inhibition [1]: Active; inhibition [2]: Active; inhibition [3]: Active; inhibition [6]: Active; inhibition [7]: Active; pIC50 [10]: 5.14; inhibition [11]: Active; inhibition at 2 µM [12]: 100%; inhibition [13]: Active |
| CC(C)NC(=N)NC(=N)Nc1ccc(Cl)cc1 [PROGUANIL] | 5.08 | 4.89 | 4.79 | 5.42 | 4.74 | Activity [15]: inactive; Activity [16]: Active; inhibition [1]: Active; inhibition [2]: Active; Activity [17]: inactive; inhibition [3]: Active; Activity [18]: Active; inhibition [6]: Active; Activity [19]: Active; Activity [20]: Active; inhibition [7]: inactive; Activity [21]: Active; inhibition [11]: inactive; inhibition [13]: inactive; Activity [22]: Active |
